Screening results deposited in PubChem by Johns Hopkins Ion Channel Center.
Compounds with a hit are over-represented: about 3.1% of the library has one in this group of screens.
KCNK3 inh = human KCNK3 channel inhibition, primary screen; CHO-KCNK3 thallium flux, FluxOR fluorescence; hits give low values; O14649; AID 602410; actives 0.84% (n = 340,000); B-score at 10 µM;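 active = B-score under library mean minus 4 SD, starting fluorescence ratio at most library mean plus 5 SD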;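 also: more negative B-score means stronger inhibition of thallium flux through KCNK3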
hERG rescue = hERG (human) protection from proarrhythmic block; CHO-hERG, FluxOR thallium flux, dofetilide IC70 present; activation (rescue from dofetilide block), less the hit threshold, % at 10 µM; actives 0.51% (n = 310,000);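 active = activation above the mean of controls blocked by dofetilide plus 5 SD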;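 also: thallium influx through hERG after potassium depolarization seen as dye fluorescence rise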
KCNQ1 inh = blocks the human KCNQ1 potassium channel | P51787 | CHO-K1 KCNQ1, FluxOR thallium flux fluorescence; hits give high values | B-score at 10 µM | actives 1.3% (n = 310,000) | AID 2642;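 active = compounds whose thallium flux B-score, printed positive for inhibition, exceeds three library SD while starting fluorescence stays within three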;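 also: channel opened by potassium depolarization with thallium stimulus after 20 min compound exposure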
KCNK9 block = human KCNK9 channel inhibition | AID 488922 | actives 1.2% (n = 310,000) | HEK293 KCNK9, FluxOR thallium flux fluorescence; hits give low values | Q9NPC2 | B-score at 10 µM;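 active = ratio B-score over 3 SD below the library mean, with starting fluorescence within 5 SD of its mean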;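 also: negative B-score means less thallium flux so channel inhibition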
KCNQ1 pot = potentiates or activates the human KCNQ1 potassium channel; P51787; CHO-K1 KCNQ1, thallium flux FluxOR fluorescence; hits give high values; B-score at 10 µM; actives 0.35% (n = 310,000); AID 2648;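 active = fluorescence ratio B-score, a plate-corrected score, at least three library SD, with initial intensity B-score within 5 SD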
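Doses: Single concentration per compound, DMSO matched to controls | Test system: KCNQ1-transfected CHO-K1 cells | Timing: 90 min dye loading and 20 min compound exposure, both at room temperature | Measured by: Kinetic FluxOR thallium fluorescence, 10-s 1-Hz baseline, 110-s post-stimulus read | Medium: Assay buffer with matched DMSO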
KCNK9 block conf = human KCNK9 inhibitor confirmation; HEK293 KCNK9 cells, FluxOR thallium flux fluorescence; AID 492992; actives 43% (n = 4,900); inhibition, % at 10 µM; shares compounds with KCNK9 block;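 active = thallium signal inhibited by more than 5 SD of the compound-free buffer control wells, on both duplicate plates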;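 also: 0% = assay buffer control wells without compound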
Kir2-1 spec = selectivity of KCNK9 modulators against mouse Kir2.1; inhibition, % at 10 µM; shares compounds with KCNK9 block; Kir2.1 cells, FluxOR thallium flux fluorescence; actives 4% (n = 4,900);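 active = thallium signal drop more than 5 SD beyond the mean of the no-compound control wells, seen in both duplicate plates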;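 also: signal is fluorescence rise after thallium addition divided by baseline fluorescence; plate controls were assay buffer only for no effect and full block by chlorpromazine control for full effect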
Target sequence (P35561 whole entry, looked up): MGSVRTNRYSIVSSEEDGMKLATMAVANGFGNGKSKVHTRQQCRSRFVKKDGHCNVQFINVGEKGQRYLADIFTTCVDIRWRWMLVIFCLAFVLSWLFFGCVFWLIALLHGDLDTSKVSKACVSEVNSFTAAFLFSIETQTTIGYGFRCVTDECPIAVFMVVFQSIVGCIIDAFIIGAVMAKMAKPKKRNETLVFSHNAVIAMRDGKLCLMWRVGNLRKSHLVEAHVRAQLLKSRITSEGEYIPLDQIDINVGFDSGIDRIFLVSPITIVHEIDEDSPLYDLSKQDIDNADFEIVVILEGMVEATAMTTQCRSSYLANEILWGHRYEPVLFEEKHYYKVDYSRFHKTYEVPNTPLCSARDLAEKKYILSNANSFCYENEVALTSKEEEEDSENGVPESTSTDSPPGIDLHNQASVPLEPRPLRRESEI
HEK293 Tl ctr = non-induced cell nonspecific activity of KCNK9 modulators; shares compounds with KCNK9 block; non-induced KCNK9-HEK293, FluxOR thallium flux; inhibition, % at 10 µM; actives 40% (n = 4,900);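 active = thallium signal drop beyond 5 SD of the untreated control mean, on both duplicate plates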;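 also: plate controls were buffer only IC0 wells for no effect and SID17386958 at its maximal inhibitory level for full effect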
The depositor's hits bear a star.

`O=[N+]([O-])c1ccc(N2CCc3ccccc3C2)cc1` gave KCNK3 inh inactive, hERG rescue -22, KCNQ1 inh inactive, KCNK9 block inactive and KCNQ1 pot inactive.
`O=C(Nc1cc2c3c(c1)C1CCCC1CN3CC1CCCC21)c1ccccc1` (centres undefined) gave KCNK3 inh inactive, hERG rescue -10, KCNQ1 inh 9*, KCNK9 block -12*, KCNQ1 pot inactive, KCNK9 block conf inactive, Kir2-1 spec inactive and HEK293 Tl ctr inactive.
Screening COc1ccc(/C=C/C(O)=C2/C(=O)N(C)C3(C)CC2c2ccccc2O3)cc1 (centres undefined) returned KCNK3 inh inactive, hERG rescue -12, KCNQ1 inh inactive, KCNK9 block -10*, KCNQ1 pot inactive, KCNK9 block conf 41%*, Kir2-1 spec inactive and HEK293 Tl ctr 30%*.
For CCc1ccc(OCC(=O)NNC(=O)c2cc(S(=O)(=O)N(C)C)ccc2N2CCCC2)cc1 the results were KCNK3 inh inactive, hERG rescue -10, KCNQ1 inh inactive, KCNK9 block inactive, KCNQ1 pot inactive, KCNK9 block conf inactive, Kir2-1 spec inactive and HEK293 Tl ctr inactive.
Screening COc1ccccc1N1CCN(c2nc(C)nc3c2oc2ccccc23)CC1 returned KCNK3 inh -9*, hERG rescue -27, KCNQ1 inh inactive, KCNK9 block -14*, KCNQ1 pot inactive, KCNK9 block conf inactive, Kir2-1 spec inactive and HEK293 Tl ctr 32%*.
Screening O=Cc1cn(-c2ccccc2)nc1-c1ccccc1 returned KCNK3 inh inactive, hERG rescue -7, KCNQ1 inh inactive, KCNK9 block inactive and KCNQ1 pot inactive.
Screening CCOc1ncccc1C(=O)OCC(=O)Nc1ccc(C(C)C)cc1 returned KCNK3 inh inactive, hERG rescue -13, KCNQ1 inh inactive, KCNK9 block inactive and KCNQ1 pot inactive.
For O=[N+]([O-])c1ccc(CSc2nnc(SCc3ccc(Cl)cc3)s2)cc1 the results were KCNK3 inh inactive, hERG rescue 0, KCNQ1 inh inactive, KCNK9 block -9.3*, KCNQ1 pot inactive, KCNK9 block conf 45%*, Kir2-1 spec inactive and HEK293 Tl ctr 46%*.
For CCOCCCNC(=S)N1CCCN(c2nc3cc(C)c(C)cc3cc2C#N)CC1 the results were KCNK3 inh inactive, hERG rescue -21, KCNQ1 inh inactive, KCNK9 block inactive, KCNQ1 pot inactive, KCNK9 block conf inactive, Kir2-1 spec inactive and HEK293 Tl ctr inactive.
For COc1ccc(-c2ccc(SCC(=O)c3ccccc3)nn2)cc1OC the results were KCNK3 inh inactive, hERG rescue -17, KCNQ1 inh inactive, KCNK9 block -11*, KCNQ1 pot inactive, KCNK9 block conf 60%*, Kir2-1 spec inactive and HEK293 Tl ctr inactive.
COC(=O)c1ccc(Oc2cc(C)nc(NCc3ccccc3)n2)cc1 was read as KCNK3 inh inactive, hERG rescue -4, KCNQ1 inh inactive, KCNK9 block inactive and KCNQ1 pot inactive.
Screening CCCCOC(=O)Nc1cc(Cl)ccc1C returned KCNK3 inh inactive, hERG rescue -9, KCNQ1 inh inactive, KCNK9 block -13*, KCNQ1 pot inactive, KCNK9 block conf 32%*, Kir2-1 spec inactive and HEK293 Tl ctr inactive.
CCOC(=O)c1cc(-c2ccccc2)sc1NC(=O)C(C)Sc1nnnn1C (centres undefined) was read as KCNK3 inh inactive, hERG rescue -14, KCNQ1 inh inactive, KCNK9 block -17*, KCNQ1 pot inactive, KCNK9 block conf 61%*, Kir2-1 spec inactive and HEK293 Tl ctr 36%*.
For CN(CC(=O)NCCc1ccccc1)Cc1ccco1 the results were KCNK3 inh inactive, hERG rescue -13, KCNQ1 inh inactive, KCNK9 block inactive and KCNQ1 pot inactive.
Oc1ccccc1CN1CCCC(N2CCN(c3cccc(C(F)(F)F)c3)CC2)C1 (centres undefined) was read as KCNK3 inh inactive, hERG rescue -13, KCNQ1 inh inactive, KCNK9 block inactive and KCNQ1 pot inactive.
O=C(NCCCN1CCCC1=O)C(=O)NCC1OCCN1S(=O)(=O)c1ccc(Cl)cc1 (centres undefined) was read as KCNK3 inh inactive, hERG rescue -6, KCNQ1 inh inactive, KCNK9 block inactive and KCNQ1 pot inactive.
For CN(C)c1nc(NCc2ccccc2)nc(N/N=C/c2ccc(Cl)cc2Cl)n1 the results were KCNK3 inh inactive, hERG rescue -18, KCNQ1 inh inactive, KCNK9 block inactive, KCNQ1 pot inactive, KCNK9 block conf inactive, Kir2-1 spec inactive and HEK293 Tl ctr inactive.
For Cc1cc(C(=O)NCC(=O)OC(C(=O)Nc2cc(C(F)(F)F)ccc2Cl)c2ccccc2)ccc1[N+](=O)[O-] (centres undefined) the results were KCNK3 inh -9.5*, hERG rescue -6, KCNQ1 inh inactive, KCNK9 block -20*, KCNQ1 pot inactive, KCNK9 block conf 62%*, Kir2-1 spec inactive and HEK293 Tl ctr 32%*.
`Cc1ccc(CN2CCN(/N=C/c3ccc(C)s3)CC2)c(C)c1` gave KCNK3 inh inactive, hERG rescue -8, KCNQ1 inh inactive, KCNK9 block inactive, KCNQ1 pot inactive, KCNK9 block conf inactive, Kir2-1 spec inactive and HEK293 Tl ctr inactive.
`COc1ccc(-c2csc(C(C#N)=C(O)CSc3nccn3C)n2)cc1OC` gave KCNK3 inh inactive.
Screening COCCn1c(SCc2ccc(F)cc2)nc2ccccc2c1=O returned KCNK3 inh inactive, hERG rescue -8, KCNQ1 inh inactive, KCNK9 block -15*, KCNQ1 pot inactive, KCNK9 block conf 68%*, Kir2-1 spec inactive and HEK293 Tl ctr 38%*.
Screening Cc1sc2ncnc(NCC(c3ccccc3)N(C)C)c2c1C (centres undefined) returned KCNK3 inh inactive, hERG rescue -8, KCNQ1 inh inactive, KCNK9 block inactive and KCNQ1 pot inactive.
COc1ccccc1/C=C(/C(=O)OCC(N)=O)c1ccccc1 was read as KCNK3 inh inactive, hERG rescue -4, KCNQ1 inh inactive, KCNK9 block inactive and KCNQ1 pot inactive.
COc1c(C)cc(C(=O)C2CCCN(C(=O)c3cccc(F)c3)C2)cc1C (centres undefined) was read as KCNK3 inh inactive, hERG rescue -7, KCNQ1 inh inactive, KCNK9 block inactive, KCNQ1 pot inactive, KCNK9 block conf inactive, Kir2-1 spec inactive and HEK293 Tl ctr inactive.
